KCNK3 block: human KCNK3 channel inhibition, primary screen; CHO-KCNK3 thallium flux, FluxOR fluorescence; hits give low values; B-score at 10 µM; 340,000 tested, 0.84% active; AID 602410;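 active = B-score under library mean minus 4 SD, starting fluorescence ratio at most library mean plus 5 SD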;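 also: more negative B-score means stronger inhibition of thallium flux through KCNK3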
KCNQ1 inh: blocks the human KCNQ1 potassium channel. CHO-K1 KCNQ1, FluxOR thallium flux fluorescence; hits give high values. P51787. 310,000 tested, 1.3% active. B-score at 10 µM;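 active = compounds whose thallium flux B-score, printed positive for inhibition, exceeds three library SD while starting fluorescence stays within three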;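 also: channel opened by potassium depolarization with thallium stimulus after 20 min compound exposure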
KCNQ1 pot: potentiators or activators of human KCNQ1 potassium channel. P51787. CHO-K1 KCNQ1, thallium flux FluxOR fluorescence; hits give high values. B-score at 10 µM. 310,000 tested, 0.35% active. AID 2648;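 active = fluorescence ratio B-score, a plate-corrected score, at least three library SD, with initial intensity B-score within 5 SD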
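Assay system: stable KCNQ1 CHO-K1 line; medium: assay buffer, equal DMSO in all wells; timing: 90 min dye loading and 20 min compound exposure, both at room temperature; technique: kinetic FluxOR thallium fluorescence, 10-s 1-Hz baseline, 110-s post-stimulus read; read-out basis: B score of baseline-normalized fluorescence ratio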
hERG protect: hERG (human) protection from proarrhythmic block; Q12809; CHO-hERG, FluxOR thallium flux, dofetilide IC70 present; activation (rescue from dofetilide block), less the hit threshold, % at 10 µM; 310,000 tested, 0.51% active;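 active = activation above the mean of controls blocked by dofetilide plus 5 SD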;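 also: thallium influx through hERG after potassium depolarization seen as dye fluorescence rise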
Kir21 inh: Kir2.1 (mouse) channel inhibition; B-score at 10 µM; AID 1672; HEK293-Kir2.1, FluxOR thallium flux fluorescence; hits give low values; 310,000 tested, 0.85% active;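 active = fluorescence ratio B-score at or below minus 3 SD of library scores, with starting-brightness B-score within 2 SD, cut at about -4.2 in these data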;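 also: channel flux triggered by added potassium and thallium sulfate stimulus; B-score of peak minus minimum fluorescence over baseline after thallium stimulus; more negative B-score means stronger Kir2.1 block with less thallium influx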
KCNK9 block: human KCNK9 channel inhibition; B-score at 10 µM; HEK293 KCNK9, FluxOR thallium flux fluorescence; hits give low values; AID 488922; 310,000 tested, 1.2% active; Q9NPC2;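 active = ratio B-score over 3 SD below the library mean, with starting fluorescence within 5 SD of its mean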;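 also: negative B-score means less thallium flux so channel inhibition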
KCNK9 block conf: confirmation of human KCNK9 potassium channel inhibitors. shares compounds with KCNK9 block. HEK293 KCNK9 cells, FluxOR thallium flux fluorescence. inhibition, % at 10 µM. 4,900 tested, 43% active;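 active = thallium signal inhibited by more than 5 SD of the compound-free buffer control wells, on both duplicate plates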
Kir21 sel: mouse Kir2.1 off-target activity of KCNK9 modulators. shares compounds with KCNK9 block. Kir2.1 cells, FluxOR thallium flux fluorescence. inhibition, % at 10 µM. 4,900 tested, 4% active. AID 492993;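 active = thallium signal drop more than 5 SD beyond the mean of the no-compound control wells, seen in both duplicate plates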;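 also: signal is fluorescence rise after thallium addition divided by baseline fluorescence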
HEK293 Tl ctr: non-induced cell nonspecific activity of KCNK9 modulators | shares compounds with KCNK9 block | non-induced KCNK9-HEK293, FluxOR thallium flux | inhibition, % at 10 µM | 4,900 tested, 40% active | AID 492997;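 active = thallium signal drop beyond 5 SD of the untreated control mean, on both duplicate plates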
KCNK3 inh conf: confirmation of human KCNK3 two-pore domain potassium channel inhibitors; shares compounds with KCNK3 block; CHO-KCNK3 thallium flux, FluxOR fluorescence; 0% buffer, 100% carvedilol maximal block; ratio percent of control, % at 10 µM; 2,400 tested, 99% active; AID 651638;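 active = ratio percent of control, averaged over triplicates, above buffer control mean plus 5 SD, cut at about 64% in these data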;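 also: ratio is the fluorescence rise from min to max over baseline after thallium stimulus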
KCNK3 uninduced: KCNK3 inhibitor counter-screen hit in non-induced cells. shares compounds with KCNK3 block. non-induced KCNK3 parental cells, FluxOR thallium flux; hits give low values. thallium flux ratio (lower = more inhibition) at 10 µM. 2,400 tested, 40% active;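 active = thallium flux ratio, averaged over three wells, more than 5 SD below the buffer control mean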;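 also: host cells are CHO cells without KCNK3 induction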
Numbers stand for hits; – = inactive; · = no result given. A selection: hits, their analogues and other compounds. The true share with any hit is near 3.7%.

SMILES	KCNK3 block	KCNQ1 inh	KCNQ1 pot	hERG protect	Kir21 inh	KCNK9 block	KCNK9 block conf	Kir21 sel	HEK293 Tl ctr	KCNK3 inh conf	KCNK3 uninduced
S=C(Nc1ccccc1)N1CCOCCOCCN(C(=S)Nc2ccccc2)CCOCCOCC1	-9.1	–	–	–	–	-11	28%	–	–	96	0.13
COc1ccc(CC(=O)OCC(=O)NCc2ccco2)cc1OC	–	–	–	–	–	–	·	·	·	·	·
COc1ccc(C(=O)c2coc3c2C(=O)C(=O)c2ccccc2-3)cc1	-8.89	–	–	–	–	-21.1	78.0%	–	45.5%	108.0	0.149
CCOc1ccccc1CNS(=O)(=O)c1cc(-c2cc(C)no2)ccc1OC	–	–	–	–	–	–	·	·	·	·	·
Cc1cccc(Cn2cc(/C=C/[N+](=O)[O-])c3ccccc32)c1	–	–	–	–	–	–	·	·	·	·	·
COc1ccccc1C(=O)Nc1cccc(NC(=O)c2ccccc2C)c1	-11.7	–	–	–	–	-9.09	54.5%	–	30.5%	83.7	–
CCCN(/C=N/c1sc2c(c1C#N)CCCCC2)CCC	-11	–	–	–	–	-19	69%	–	48%	105	–
Cc1ccc([N+](=O)[O-])cc1-c1[nH]c(-c2ccc(O)c(O)c2)nc1-c1ccccc1	-9.8	–	–	–	–	-9.01	39.5%	–	–	111.3	–
Cc1ccc(C(=O)CCc2ccc(N)cc2)cc1	–	–	–	–	–	–	·	·	·	·	·
N#CCC(=O)N/N=C/c1cn(Cc2ccccc2C#N)c2ccccc12	–	–	–	–	–	–	·	·	·	·	·
COc1ccc(C(C)(C)C)cc1NC(=O)CNc1cccc2ccccc12	–	–	–	–	–	–	–	–	–	·	·
Cc1ccc(O)c(C(=O)c2cnc3c(c2)COc2ccc(C)cc2-3)c1	–	–	–	–	–	-13	72%	–	40%	113	–
COc1ccc(Cl)cc1NC(=O)c1sc2nc(C)nc(N3CCOCC3)c2c1C	–	–	–	–	–	–	·	·	·	·	·
O=C(NCCn1cc(SCc2ccc(F)cc2)c2ccccc21)c1c(F)cccc1F	-9.9	–	–	–	–	-14	60%	–	31%	94	–
COc1ccc2c(c1)C(=NNc1ccc(C(=O)O)cc1)c1cc(OC)ccc1-2	–	–	–	–	–	–	–	–	–	·	·
Cc1sc(NC(=O)c2ccco2)c(CN2CCN(c3ccccc3)CC2)c1C	–	–	–	–	–	-9.9	35%	–	35%	113	–
O=C(c1ccc2ccccc2c1)C1CCCN(C(=O)c2noc3c2CCCC3)C1 (centres undefined)	–	–	–	–	–	–	–	–	–	·	·
CCOC(=O)c1nnc(-c2ccccc2)nc1NCc1ccc(Cl)cc1	-9.7	–	–	–	–	-10	38%	–	43%	97	0.14
O=C(Nc1cccc(-c2nc3ncccc3o2)c1)c1ccccc1	–	–	–	–	–	–	·	·	·	·	·
COC(=O)c1ccc(CSc2nc3ccccc3c(=O)n2Cc2ccco2)o1	-11.5	–	–	–	–	-12.3	–	–	38.0%	118.3	–
COc1ccc(CCNS(=O)(=O)c2ccc(Br)s2)cc1	-9.42	–	–	–	–	-9.22	76.5%	–	33.5%	116.3	–
O=C(Nc1ccccc1)c1sc2cc(C(F)(F)F)cnc2c1-c1cccs1	-9	–	–	–	–	-9	40%	–	34%	112	–
CCOc1ccc(NC(=O)C(C)Oc2ccc(C#N)cc2)cc1S(=O)(=O)N1CCCC1 (centres undefined)	–	·	·	·	·	·	·	·	·	·	·
CCN(CC)C(=O)CSc1nc2sc3c(c2c(=O)n1-c1ccc(C)cc1)CC(C)(C)SC3	-17	–	–	–	–	–	–	–	26%	121	0.14
CCCCC[C@@H]1C=C(C(=O)O)[C@H](c2ccc(Cl)c(Cl)c2)N1S(=O)(=O)c1ccc(C)cc1	–	·	·	·	·	·	·	·	·	·	·
SMILES	KCNK3 block	KCNQ1 inh	KCNQ1 pot	hERG protect	Kir21 inh	KCNK9 block	KCNK9 block conf	Kir21 sel	HEK293 Tl ctr	KCNK3 inh conf	KCNK3 uninduced
CCOC(=O)c1nn(C23CC4CC(CC(C4)C2)C3)c2c1C(=O)N(c1ccc(C)cc1)C2=O	–	–	–	–	–	–	·	·	·	·	·
O=c1[nH]cnc2scc(-c3ccccc3)c12	–	–	–	–	–	–	·	·	·	·	·
C[C@@H]1[C@H]2[C@@H](O[C@@H]3O[C@H](CO)[C@@H](O)[C@H](O)[C@H]3O)OC=C(C(=O)O)[C@H]2C[C@@H]1O	–	–	–	–	–	–	·	·	·	·	·
CCN1CC2=C(OC(N)=C(C#N)C2c2ccccc2)/C(=C\c2ccccc2)C1 (centres undefined)	-8.9	–	–	–	–	-8.8	29%	–	26%	105	–
O=C(COC(=O)/C=C/c1ccccc1[N+](=O)[O-])NC(=O)NC1CCCC1	–	·	·	·	·	·	·	·	·	·	·
Cc1cc(C)c2oc(=O)cc(CN3CCCCC3)c2c1	–	–	–	–	–	–	–	–	–	·	·
CC1CCN(S(=O)(=O)c2ccc(NC(=O)c3cccs3)cc2)CC1	–	–	–	–	–	–	·	·	·	·	·
CCOc1ccc(CCNC(=O)c2cc(-c3ccccc3)c(N3CCOCC3)s2)cc1	–	–	–	–	–	–	·	·	·	·	·
COc1ccccc1Cn1c(-c2ccccc2OC)nc2ccccc21	-9.1	–	–	–	–	-11	26%	–	48%	109	–
O=C(CSc1nnc2ccccn12)NNC(=O)c1cccc([N+](=O)[O-])c1	–	·	·	·	·	·	·	·	·	·	·
Cc1ccc2c(CN(C)Cc3ccccc3)cc(=O)oc2c1C	-9.35	–	–	–	–	–	–	–	–	92.0	–
O=S(=O)(Nc1ccc(S(=O)(=O)N2CCCC2)cc1)c1ccccc1Br	–	·	·	·	·	·	·	·	·	·	·
Cc1ccc(S(=O)(=O)N2CCC[C@H]2C(=O)Nc2ccc(F)cc2C)cc1	–	·	·	·	·	·	·	·	·	·	·
Cc1ccc(CN2CCCN(Cc3c(F)cccc3Cl)S2(=O)=O)cc1	-10	–	–	–	–	-14	60%	–	43%	113	–
COC(=O)c1sc(-c2ccc(C(C)(C)C)cc2)cc1NC(=O)CCC(=O)O	–	–	–	–	–	–	–	–	–	·	·
CCOc1ccc(C2=C(C=Nc3c(C)n(C)n(-c4ccccc4)c3=O)C(c3ccc(F)cc3)c3ccccc3O2)cc1 (centres undefined)	–	–	–	–	–	–	–	–	–	·	·
